Legend:
[1] = target: T1, Poly [ADP-ribose] polymerase 1 (Homo sapiens, UniProt P09874); assay: Inhibition of recombinant human PARP1 expressed in Escherichia coli BL21(DE3) using sheared DNA as substrate measured after 1 hr in presence of NAD+
[2] = target: T1, Poly [ADP-ribose] polymerase 1; assay: Inhibition of recombinant human PARP1 expressed in Escherichia coli BL21(DE3) using histone as substrate measured after 1 hr in presence of biotinylated NAD+ by ELISA
Homo sapiens = species: Homo sapiens; assay: Selectivity ratio of IC50 for recombinant human PARP2 to IC50 for recombinant human PARP1
In short: (§1)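 Human recombinant PARP2 (and PARP1) expressed and purified, inhibition measured by ELISA, with AZD2281 as positive control. IC50 from concentration–response fitting.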

[3] = target: Poly [ADP-ribose] polymerase 2 (Homo sapiens, UniProt Q9UGN5); assay: Inhibition of recombinant human PARP2 expressed in Escherichia coli BL21(DE3) using histone as substrate measured after 1 hr in presence of biotinylated NAD+ by ELISA; in short: as §1
[4] = target: T1, Poly [ADP-ribose] polymerase 1; assay: Inhibition of PARP1 in human MX1 cells assessed as potentiation of temozolomide-induced cytotoxicity at 10 uM after 72 hrs by MTT assay relative to temozolomide alone; assay type: cell-based
In short: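 MX-1 cells seeded at 2000/well and exposed for 72 h to TMZ (0–0.5 mmol/L) with or without PARP inhibitor fixed at 10 μmol/L. Survival read by MTT. PF50 = IC50 of TMZ alone / IC50 of TMZ + inhibitor.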

MX1 [5] = assay: Anti-tumor activity against human MX1 cells xenografted in BALB/c mouse assessed as tumor growth inhibition at 50 mg/kg, po administered once daily via gavage for 10 days measured after 11 days relative to control; assay type: functional
In short: (§2)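 Female athymic BALB/c nude mice, 8–10 weeks old, implanted s.c. with 1×10^6 MX-1 cells in 0.1 mL PBS. Day 6: grouped at 6/group, tumors 100–300 mm³. Oral gavage once daily. TMZ 50 mg/kg/day for 5 days; single-agent test compound 50 mg/kg/day for 10 days; combinations both orally for 5 days. Body weight and tumor volume measured twice weekly; euthanized day 11.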

Mus musculus [6] = assay: Toxicity in BALB/c mouse assessed as change in body weight at 50 mg/kg, po administered once daily via gavage for 10 days measured twice every week up to 11 days (reference value: 5.32 g); assay type: organism-based; settings: in vivo; in short: as §2
MX1 [7] = assay: Anti-tumor activity against human MX1 cells xenografted in BALB/c mouse assessed as tumor growth inhibition at 50 mg/kg, po administered once daily via gavage for 5 days measured after 11 days in presence of temozolomide relative to control; assay type: functional; in short: as §2
MX1 [8] = assay: Anti-tumor activity against human MX1 cells xenografted in BALB/c mouse assessed as tumor growth inhibition at 50 mg/kg, po administered once daily via gavage for 5 days measured after 11 days in presence of temozolomide relative to temozolomide; assay type: functional; in short: as §2
MX1 [9] = assay: Anti-tumor activity against human MX1 cells xenografted in BALB/c mouse assessed as tumor weight at 50 mg/kg, po administered once daily via gavage for 10 days measured after 11 days (reference value: 4.09 +/- 0.64 g); assay type: functional; in short: as §2
Mus musculus [10] = assay: Toxicity in BALB/c mouse assessed as change in body weight at 25 mg/kg, po administered once daily via gavage for 5 days in presence of temozolomide measured twice every week up to 11 days (reference value: 5.32 g); assay type: organism-based; settings: in vivo; in short: as §2
MX1 [11] = assay: Anti-tumor activity against human MX1 cells xenografted in BALB/c mouse assessed as tumor weight at 50 mg/kg, po administered once daily via gavage for 5 days measured after 11 days in presence of temozolomide (reference value: 4.09 +/- 0.64 g); assay type: functional; in short: as §2
MX1 [12] = assay: Anti-tumor activity against human MX1 cells xenografted in BALB/c mouse assessed as tumor weight at 25 mg/kg, po administered once daily via gavage for 5 days measured after 11 days in presence of temozolomide (reference value: 4.09 +/- 0.64 g); assay type: functional; in short: as §2
Mus musculus [13] = assay: Toxicity in BALB/c mouse assessed as change in body weight at 50 mg/kg, po administered once daily via gavage for 5 days in presence of temozolomide measured twice every week up to 11 days (reference value: 5.32 g); assay type: organism-based; settings: in vivo; in short: as §2
MX1 [14] = assay: Anti-tumor activity against human MX1 cells xenografted in BALB/c mouse assessed as tumor growth inhibition at 25 mg/kg, po administered once daily via gavage for 5 days measured after 11 days in presence of temozolomide relative to temozolomide; assay type: functional; in short: as §2
MX1 [15] = assay: Anti-tumor activity against human MX1 cells xenografted in BALB/c mouse assessed as tumor growth inhibition at 25 mg/kg, po administered once daily via gavage for 5 days measured after 11 days in presence of temozolomide relative to control; assay type: functional; in short: as §2
[16] = Mus musculus, MX1, po, read-out: TGI

T1 sequence (P09874 whole entry): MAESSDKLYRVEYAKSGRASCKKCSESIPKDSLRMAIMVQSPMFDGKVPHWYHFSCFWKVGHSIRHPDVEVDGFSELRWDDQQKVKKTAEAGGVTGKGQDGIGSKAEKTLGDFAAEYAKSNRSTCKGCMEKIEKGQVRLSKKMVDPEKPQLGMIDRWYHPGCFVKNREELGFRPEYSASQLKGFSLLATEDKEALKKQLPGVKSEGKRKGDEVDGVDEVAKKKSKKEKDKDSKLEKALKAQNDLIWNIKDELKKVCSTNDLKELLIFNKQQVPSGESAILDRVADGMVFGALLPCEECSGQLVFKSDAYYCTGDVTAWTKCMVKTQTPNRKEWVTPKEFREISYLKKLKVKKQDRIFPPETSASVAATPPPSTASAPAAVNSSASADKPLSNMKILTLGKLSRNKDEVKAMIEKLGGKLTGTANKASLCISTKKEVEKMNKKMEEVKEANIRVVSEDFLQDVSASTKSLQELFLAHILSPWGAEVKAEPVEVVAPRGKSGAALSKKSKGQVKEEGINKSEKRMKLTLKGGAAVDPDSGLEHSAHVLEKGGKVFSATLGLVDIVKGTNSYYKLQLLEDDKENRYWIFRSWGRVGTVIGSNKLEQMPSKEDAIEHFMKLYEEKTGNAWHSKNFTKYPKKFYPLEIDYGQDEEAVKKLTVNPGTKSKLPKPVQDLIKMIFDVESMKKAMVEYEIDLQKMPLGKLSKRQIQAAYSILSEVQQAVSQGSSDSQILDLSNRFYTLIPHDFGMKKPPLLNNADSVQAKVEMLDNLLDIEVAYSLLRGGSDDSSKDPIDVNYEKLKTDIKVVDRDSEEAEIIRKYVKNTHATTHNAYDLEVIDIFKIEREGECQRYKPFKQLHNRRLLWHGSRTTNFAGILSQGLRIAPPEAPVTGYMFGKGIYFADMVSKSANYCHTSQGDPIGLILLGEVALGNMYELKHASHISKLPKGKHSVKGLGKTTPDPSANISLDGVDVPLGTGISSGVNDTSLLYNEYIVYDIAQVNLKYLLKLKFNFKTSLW
Poly [ADP-ribose] polymerase 2, sequence (Q9UGN5 whole entry): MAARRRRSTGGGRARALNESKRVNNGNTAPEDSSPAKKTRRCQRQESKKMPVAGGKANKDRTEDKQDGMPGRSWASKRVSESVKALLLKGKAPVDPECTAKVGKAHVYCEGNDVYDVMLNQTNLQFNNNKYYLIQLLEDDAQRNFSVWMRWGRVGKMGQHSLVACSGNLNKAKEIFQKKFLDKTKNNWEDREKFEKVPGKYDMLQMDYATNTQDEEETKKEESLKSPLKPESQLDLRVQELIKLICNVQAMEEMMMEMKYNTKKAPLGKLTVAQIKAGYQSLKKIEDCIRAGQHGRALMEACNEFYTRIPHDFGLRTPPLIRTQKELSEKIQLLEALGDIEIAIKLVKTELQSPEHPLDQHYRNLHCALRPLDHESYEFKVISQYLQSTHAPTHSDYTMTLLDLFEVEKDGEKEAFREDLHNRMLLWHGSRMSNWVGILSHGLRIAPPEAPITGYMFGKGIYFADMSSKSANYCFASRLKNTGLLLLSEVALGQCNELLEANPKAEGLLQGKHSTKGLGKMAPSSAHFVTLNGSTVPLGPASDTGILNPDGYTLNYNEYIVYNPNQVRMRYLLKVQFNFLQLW

## NC(=O)c1cccc2[nH]c(C(=O)NC3CCCN(C4CCNCC4)C3)nc12 (configuration not stated)
[1]
  IC50: 793 nM

## NC(=O)c1cccc2[nH]c(C(=O)N3CCC(NC4CCCCC4)C3)nc12 (configuration not stated)
[2]
  IC50: 75 nM
Homo sapiens
  Ratio IC50: < 10
[3]
  IC50: 91 nM
[4]
  PF50: 4.17

## CCC(CC)N1CCC(NC(=O)c2nc3c(C(N)=O)cccc3[nH]2)CC1
[2]
  IC50: 302 nM

## NC(=O)c1cccc2[nH]c(C(=O)NC3CCN(C4CCCCC4)CC3)nc12
[2]
  IC50: 311 nM

## CC(C)(C)OC(=O)NC1CCN(C(=O)c2nc3c(C(N)=O)cc(F)cc3[nH]2)CC1
[2]
  IC50: 80 nM

## NC(=O)c1cc(F)cc2[nH]c(C(=O)N3CCNC(=O)C3)nc12
[2]
  IC50: 15 nM

## NC(=O)c1cccc2[nH]c(C(=O)N3CCC(NC4CCNCC4)CC3)nc12
[2]
  IC50: 316 nM

## NC(=O)c1cccc2[nH]c(C(=O)NC3CCNC3)nc12 (configuration not stated)
[1]
  IC50: 343 nM

## CC(C)(C)OC(=O)N1CCC(NC(=O)c2nc3c(C(N)=O)cccc3[nH]2)C1 (configuration not stated)
[1]
  IC50: 1810 nM

## CC[C@@H]1CN(C(=O)c2nc3c(C(N)=O)cccc3[nH]2)CCN1
[2]
  IC50: > 100 nM

## CC[C@@H]1CN(C(=O)c2nc3c(C(N)=O)cccc3[nH]2)CCN1C(=O)OC(C)(C)C
[2]
  IC50: > 100 nM

## CCC(=O)N1CCN(C(=O)c2nc3c(C(N)=O)cccc3[nH]2)CC1
[2]
  IC50: > 100 nM

## CC(C)(C)CN1CCC(NC(=O)c2nc3c(C(N)=O)cc(F)cc3[nH]2)CC1
MX1 [5]
  T/C: 91%
MX1 [5]; [16]
  inhibition in vivo at 50 mg/kg: 9%
[2]
  IC50: 17 nM
Homo sapiens
  Ratio IC50: < 10
Mus musculus [6]
  Activity: 5 g
MX1 [7]
  T/C: 12%
MX1 [7]; [16]
  inhibition in vivo at 50 mg/kg: 88%
MX1 [8]
  T/C: 32%
MX1 [8]; [16]
  inhibition in vivo at 50 mg/kg: 68%
MX1 [9]
  Activity: 3.73 g
Mus musculus [10]
  Activity: 0.23 g
MX1 [11]
  Activity: 0.5 g
MX1 [12]
  Activity: 1.47 g
[3]
  IC50: 74 nM
[4]
  PF50: 7.1
Mus musculus [13]
  Activity: -0.79 g
MX1 [14]
  T/C: 94%
MX1 [14]; [16]
  inhibition in vivo at 25 mg/kg: 6%
MX1 [15]
  T/C: 36%
MX1 [15]; [16]
  inhibition in vivo at 25 mg/kg: 64%

## CC(C)(C)OC(=O)N1CCCC(NC(=O)c2nc3c(C(N)=O)cccc3[nH]2)C1 (configuration not stated)
[1]
  IC50: 1150 nM

## NC(=O)c1cccc2[nH]c(C(=O)N3CCC(NC4CCNCC4)C3)nc12 (configuration not stated)
[2]
  IC50: 60 nM

## NC(=O)c1cccc2[nH]c(C(=O)NC3CCN(C(=O)C(F)(F)F)CC3)nc12
[2]
  IC50: 83 nM

## NC(=O)c1cc(F)cc2[nH]c(C(=O)N3CCC(N)CC3)nc12
[2]
  IC50: 2.76 nM
Homo sapiens
  Ratio IC50: < 10
[3]
  IC50: 24 nM
[4]
  PF50: 0.98

## CCC(CC)N1CCC(NC(=O)c2nc3c(C(N)=O)cc(F)cc3[nH]2)CC1
[2]
  IC50: 30 nM

## CC(C)(C)OC(=O)N1CCC(N2CCCC(NC(=O)c3nc4c(C(N)=O)cccc4[nH]3)C2)CC1 (configuration not stated)
[1]
  IC50: 818 nM

## NC(=O)c1cccc2[nH]c(C(=O)N3CCNCC3)nc12
[2]
  IC50: 42 nM

## NC(=O)c1cccc2[nH]c(C(=O)NC3CCNCC3)nc12
[2]
  IC50: 101 nM
Homo sapiens
  Ratio IC50: < 10
[4]
  PF50: 1.75

## CC(C)(C)OC(=O)N1CCC(NC(=O)c2nc3c(C(N)=O)cccc3[nH]2)CC1
[2]
  IC50: 644 nM

## CC(C)N1CCC(NC(=O)c2nc3c(C(N)=O)cccc3[nH]2)CC1
[2]
  IC50: 64 nM

## CC[C@H]1CN(C(=O)c2nc3c(C(N)=O)cccc3[nH]2)CCN1C(=O)OC(C)(C)C
[2]
  IC50: 100 nM

## NC(=O)c1cccc2[nH]c(C(=O)N3CCC(N)C3)nc12 (configuration not stated)
[2]
  IC50: 15 nM
Homo sapiens
  Ratio IC50: < 10
[3]
  IC50: 48 nM
[4]
  PF50: 1.98

## CC(C)CN1CCC(NC(=O)c2nc3c(C(N)=O)cccc3[nH]2)CC1
[2]
  IC50: 92 nM

## NC(=O)c1cccc2[nH]c(C(=O)NC3CCN(CC(F)(F)F)CC3)nc12
[2]
  IC50: 34 nM
Homo sapiens
  Ratio IC50: < 10
[3]
  IC50: 100 nM
[4]
  PF50: 0.93

## NC(=O)c1cccc2[nH]c(C(=O)N3CCNC(=O)C3)nc12
[2]
  IC50: 29 nM

## CC[C@H]1CN(C(=O)c2nc3c(C(N)=O)cccc3[nH]2)CCN1
[2]
  IC50: 19 nM

— ChEMBL document CHEMBL4028811, “Discovery of 2-substituted 1H-benzo[d]immidazole-4-carboxamide derivatives as novel poly(ADP-ribose)polymerase-1 inhibitors with in vivo anti-tumor activity” (Eur J Med Chem, 2017)
